Bioassay records from PubChem BioAssay.
MC4R antag cAMP: MC4R antagonists of cAMP signaling, primary screen, cell-based, TR-FRET, antagonist arm of biased-ligand search; inhibition, % at 6.5 µM; Melanocortin receptor 4 (Homo sapiens), P32245; MC4R-expressing cells, MTII-stimulated cAMP, LANCE TR-FRET; AID 540295, 2011; actives 0.48% (n = 360,000);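 active = inhibition above its plate's cutoff, the mean of tested wells on that plate plus 3 SD, cut at about 29% in these data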;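 note: 0% = Melanotan II alone and 100% = Melanotan II plus saturating MCL0020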
Target sequence (P32245 whole entry, looked up): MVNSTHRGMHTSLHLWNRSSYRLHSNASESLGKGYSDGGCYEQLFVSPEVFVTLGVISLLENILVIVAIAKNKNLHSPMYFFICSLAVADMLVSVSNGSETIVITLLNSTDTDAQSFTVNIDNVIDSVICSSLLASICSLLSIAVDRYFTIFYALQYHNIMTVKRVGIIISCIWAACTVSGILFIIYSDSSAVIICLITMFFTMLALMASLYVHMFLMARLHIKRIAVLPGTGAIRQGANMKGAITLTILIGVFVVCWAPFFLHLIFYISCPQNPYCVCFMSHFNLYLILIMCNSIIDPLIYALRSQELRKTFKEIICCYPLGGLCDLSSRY
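Material: human MC4R-expressing U2OS cells. Probe or stimulus: Melanotan II challenge. Dosing: 6.5 µM single dose. Times: 30-min compound, 1-h challenge, 1-h detection, room temperature. Technique: TR-FRET with Eu-cAMP and labeled anti-cAMP, 671 nm. Replication: singlicate.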
TAG inh: inhibitors of triacylglycerol accumulation, primary screen, cell-based, uHTS, fluorescence, H9c2 | H9c2 cells, Nile Red lipid (TAG) fluorescence; cells loaded with 200 µM oleic acid | inhibition, % at 12.5 µM | actives 0.66% (n = 230,000);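 active = pattern-corrected inhibition of lipid staining of at least 50% with the nuclear-stain viability signal not falling by more than 50%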;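 note: 0% = DMSO wells and 100% = triacsin C control wells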
MC4R ag barr: MC4R agonists recruiting beta-arrestin, primary screen, cell-based, luminescence, agonist arm of biased-ligand search; activation, % at 8.9 µM; AID 540308, 2011; actives 0.98% (n = 360,000); U2OS MC4R beta-arrestin complementation; percent of melanotan II response, DMSO zero;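 active = activation above a per-plate cutoff, the mean activation of sample wells on that plate plus 3 SD, cut at about 8% in these data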
NTR1 ag: agonists of human NTR1, primary screen, imaging, U2OS cells, beta-arrestin-GFP, high content; AID 493036, 2011; NTR1-U2OS beta-arrestin-GFP spot imaging, agonist mode; activation, % at 20 µM; actives 0.17% (n = 330,000);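 active = activation at or above 40% of the spot to cytoplasm intensity ratio, with at least 20 cells analyzed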;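 note: 0% = DMSO without peptide and 100% = 100 nM NTR1 peptide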
Tb MetRS inh: T. brucei MetRS inhibitors, primary screen, biochemical, luminescence; methionyl-tRNA synthetase (Trypanosoma brucei brucei); actives 0.4% (n = 360,000); purified T. brucei MetRS, ATP depletion, Kinase-Glo luminescence; inhibition, % at 11.9 µM;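 active = inhibition above a per-plate cutoff of the control wells' mean inhibition plus 3 SD, cut at about 5.5% in these data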;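 note: 0% = DMSO wells median and 100% = median of wells with control inhibitor compound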
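Test system – parasite MetRS enzyme · Reagent – substrates ATP, L-methionine and bulk Escherichia coli tRNA · Doses – 11.9 µM compound single dose, 0.9% DMSO · Times – 15 min enzyme-compound preincubation, 2 h reaction, 10 min detection, 25 °C · Signal – Kinase-Glo luminescence, ATP depletion format · Controls – DMSO-only wells as low control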
aDG glyco act: activators of alpha-DG glycosylation, primary screen, uHTS, Pro5-aDG cells, AlphaScreen; actives 0.22% (n = 360,000); activation, % at 10 µM; AID 624168, 2012; alpha-DG glycosylation AlphaScreen (IIH6); 0% Pro5, 100% B10-LARGE cell signal;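 active = activation of at least 8% versus controls, or a plate z-score of at least 8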;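 note: Pro5 are CHO cells carrying HIG-tagged alpha-DG that lacks glycosylation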
TAG conf: triacylglycerol accumulation inhibitors, retest, confirmation, cell-based, single concentration, Nile Red fluorescence, H9c2; shares compounds with TAG inh; H9c2 lipid accumulation; cells loaded with 200 µM oleic acid; inhibition, % at 12.5 µM; actives 71% (n = 990); AID 651629, 2012;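 active = mean inhibition across replicates of 40% or more; inactive = mean inhibition below 40%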;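 note: plate controls were DMSO only wells for no effect and Triacsin C treated wells for full effect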
An asterisk follows results filed as active; / = not tested or not shown. A selection: hits, their analogues and other compounds. The true share with any hit is near 2.4%.

SMILES	MC4R antag cAMP	TAG inh	MC4R ag barr	NTR1 ag	Tb MetRS inh	aDG glyco act	TAG conf
CCCCC(=O)N(C)c1c(C)nc2ccc(C(=O)N3CCN(S(=O)(=O)CC)CC3)cn12	-2	6	0	/	0	0	/
CC(C)(C)NC(=O)C[C@H]1C[C@H](C(=O)N2CCOCC2)[C@@]2(CCC3CCCC3)c3[nH]c4cc(-c5ccco5)ccc4c3CCN2C1=O	11	44	4	6	-3	0	/
COc1cc(C(=O)Nc2nc3ccc(C)cc3s2)ccc1OCc1c(C)noc1C	14	51*	7	2	0	0	40
CC(=O)Nc1cccc(-c2cccc3nccn23)c1	3	24	-1	/	0	0	/
Cn1cc(-c2cnc3c(NC=O)cc(-c4cccc(C(F)(F)F)c4)cn23)cn1	-11	6	2	/	0	0	/
Cc1cccn2c(=O)c3cc(C(=O)NC4CCCC4)c(=N)n(C4CCCC4)c3nc12	8	51*	0	19	0	1	44*
CC1(C(=O)NS(=O)(=O)c2ccc(Br)cc2)CCN1C(=O)c1cccc(F)c1 (configuration not stated)	7	12	0	/	0	0	/
N#C/C(=C\c1ccc(N2CCOCC2)o1)C(=O)Nc1ccc(O)cc1	-35	/	-2	-3	0	0	/
COC(=O)c1ccc(NC(=O)COc2ccc(C3C(C#N)=C(N)Oc4c3ccc3ccccc43)cc2OC)cc1 (configuration not stated)	10	50*	-1	3	1	2	24
COc1cc(OC)cc(C(=O)N2CC(=O)Nc3ccccc32)c1	-7	58*	0	1	0	0	63*
O=C1NC[C@H](CCCCN2C[C@H](Cc3ccccc3)N(CCC3CCCCC3)C(=O)C2=O)N(CCc2ccc(O)cc2)C1=O	/	/	/	/	-1	0	/
O=C(Nc1ccc(Cl)cc1)Nc1nnc(Cc2ccc([N+](=O)[O-])cc2)s1	12	/	-3	5	0	0	/
COc1ccccc1Nc1nnc(SCC(=O)Nc2nc(-c3ccc(F)cc3)cs2)s1	8	51*	6	0	0	0	57*
COC(=O)[C@]1(CC(C)C)N[C@H](c2ccc(-c3ccc(F)cc3)cc2)[C@@H]2C(=O)N(C)C(=O)[C@@H]21	3	56*	1	1	0	1	43*
CN(C)c1ccc(C=NNc2nc3c([nH]2)c(=O)n(C)c(=O)n3C)cc1	-21	12	-4	/	0	0	/
COc1cc(C(CCN2CCCC(C)C2)c2c(OC)cc(OC)c3c(-c4ccccc4)cc(=O)oc23)cc(OC)c1OC (configuration not stated)	8	74*	0	23	0	2	78*
COc1ccc(CCn2c(-n3nc(C)cc3C)nc3c2c(=O)[nH]c(=O)n3C)cc1	21	54*	0	2	0	0	62*
CC(=O)OCC(C)n1[nH]c2ccccc2c1=O (configuration not stated)	/	/	/	/	-1	0	/
CCC(CC)C(=O)N(C)c1c(C)nc2c(OCc3ccc(F)c(F)c3)cccn12	12	8	0	/	0	2	/
CCN(CC)CCNc1ncnc2c1sc1nc(N3CCCC3)c3c(c12)CC(C)(C)OC3	-10	56*	-3	8	-1	0	45*
NC(=O)c1cc(-c2ccccc2)nc(N2CCOCC2)n1	1	52*	0	3	-1	0	60*
O=C(CC1C[C@H](C(=O)N2CCOCC2)[C@@]2(CCC3CCCC3)c3[nH]c4ccccc4c3CCN2C1=O)NCC12CC3CC(CC(C3)C1)C2 (some centres not stated)	3	61*	-3	1	0	0	56*
Cc1noc(C)c1COc1cccc(C(=O)OCC(=O)N2CC(=O)Nc3ccccc32)c1	-20	66*	-2	0	-1	0	89*
COC(=O)CSc1nnc(-c2ccc(OC)c(OC)c2)o1	16	4	-2	0	0	0	/
NC(=S)Nc1cc(Cl)cc(Cl)c1	1	-1	0	2	0	0	/
SMILES	MC4R antag cAMP	TAG inh	MC4R ag barr	NTR1 ag	Tb MetRS inh	aDG glyco act	TAG conf
CC(C)C[C@@H](CN1CCCC1CN1C(=S)NC[C@@H]1Cc1ccc(O)cc1)N1C[C@H](Cc2ccccc2)N(CC2CCCCC2)C1=S (some centres not stated)	0	53*	-3	/	0	0	73*
COc1cc(/C=C2/NC(=O)N(Cc3ccccc3F)C2=O)ccc1Oc1ccc([N+](=O)[O-])cn1	12	11	2	2	0	0	/
O=C(COC(=O)c1ccc(Cl)c(Cl)c1)NC1CCCC1	3	/	0	1	-1	0	/
Cc1cc(C)c2nc(N(CCCN(C)C)C(=O)C3=COCCO3)sc2c1	1	33	-3	0	0	2	/
COCCNC(=O)CN1C(=O)NC2(CCCc3cc(OC)ccc32)C1=O (configuration not stated)	2	/	-1	-2	-1	0	/
Cc1ccc(F)c(S(=O)(=O)NC(=O)C2(C)CCN2C(=O)CCC2CCCC2)c1 (configuration not stated)	0	-4	-1	/	0	0	/
CCN1C(=O)[C@H]2[C@@H](c3ccc(-c4cccc(Cl)c4)cc3)N[C@@](Cc3ccccc3)(C(=O)OC)[C@H]2C1=O	2	51*	-1	1	0	0	60*
COc1cccc(C2c3cc4c(cc3OC(NNC(N)=O)C2C)OCO4)c1O (configuration not stated)	-15	62*	-1	/	0	0	52*
O=C1OCCN1C(=O)[C@H]1[C@H](c2ccc(Cl)cc2)C(c2ccc(F)cc2)=NN1c1ccc(Br)cc1	-4	105*	0	8	-3	0	10
O=C1N/C(=N/c2ccccn2)SC1Cc1ccccc1 (configuration not stated)	10	/	2	0	0	0	/
COC(=O)[C@@]12C[C@@H](CC(=O)NCc3cccs3)C(=O)N(Cc3cccc4ccccc34)C1=CCC(C)(C)C2	/	/	/	/	1	0	/
